Source: PubChem BioAssay
rCAG binder = binds r(CAG) RNA repeats. r(CAG) RNA repeat, TO-PRO-1 dye displacement fluorescence. inhibition, % at 3 µM. actives 1.3% (n = 370,000). AID 651821;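 active = inhibition above the plate cutoff, the mean of all test compounds on that plate plus 3 SD, cut at about 35% in these data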;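 also: higher means more dye released from RNA so lower well fluorescence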
ABHD4 inh = ABHD4 (mouse) inhibition, primary FP screen; Q8VD66; purified mABHD4, FP-Rh probe fluorescence polarization; inhibition, % at 8.92 µM; actives 0.54% (n = 370,000);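 active = inhibition exceeding the mean over every tested compound plus 3 SD, cut at about 30% in these data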
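Test system: mABHD4 protein; Read-out basis: % inhibition; Incubation: 45 min + 60 min at 25 °C; Repeats: single replicate; Technique: fluorescence polarization with parallel and perpendicular emission, 525/598 nm; Compound: 8.92 µM, single dose; Benchmarks: full inhibition S159A mutant plus DMSO, zero as sample-well median.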
TCR CD3 inh = inhibitors of human TCR-CD3 interaction; inhibition, % at 9.4 µM; TAMRA-labeled TCR probe fluorescence, biochemical; actives 0.37% (n = 360,000); in the data active = inhibition above about 19%;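 also: recombinant mutant TCR 2C K166C tagged with TAMRA read by polarization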
SIAE primary = blocks human sialic acid acetylesterase. inhibition, % at 9.66 µM. Q9HAT2. AID 1053197. actives 0.69% (n = 370,000). SIAE FP-Rh probe binding, fluorescence polarization;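 active = inhibition above a cutoff: mean of compounds within the control limits plus 3 SD of those, cut at about 17% in these data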
Target sequence (Q9HAT2 whole entry, looked up): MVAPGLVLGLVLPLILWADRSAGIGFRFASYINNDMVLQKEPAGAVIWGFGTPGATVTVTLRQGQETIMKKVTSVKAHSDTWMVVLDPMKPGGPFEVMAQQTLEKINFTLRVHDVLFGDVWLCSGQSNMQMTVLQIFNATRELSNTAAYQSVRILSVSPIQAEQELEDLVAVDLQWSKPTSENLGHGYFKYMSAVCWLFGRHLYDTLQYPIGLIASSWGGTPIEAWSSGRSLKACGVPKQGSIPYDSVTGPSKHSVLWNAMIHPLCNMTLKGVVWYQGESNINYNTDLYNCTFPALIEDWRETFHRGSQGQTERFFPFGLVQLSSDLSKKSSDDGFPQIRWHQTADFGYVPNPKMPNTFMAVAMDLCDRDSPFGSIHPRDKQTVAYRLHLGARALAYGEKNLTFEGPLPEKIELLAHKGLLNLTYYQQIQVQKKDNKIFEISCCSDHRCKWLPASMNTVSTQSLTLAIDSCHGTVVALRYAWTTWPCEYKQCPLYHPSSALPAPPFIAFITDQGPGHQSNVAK
HTRA1 inh = inhibitors of human serine peptidase HTRA1 | Q92743 | recombinant HTRA1, FP-rhodamine activity-based probe, fluorescence polarization | inhibition, % at 5.96 µM | actives 0.5% (n = 340,000) | AID 504803; in the data active = inhibition above about 36%
SIAE inh conf = human SIAE inhibition, confirmation; shares compounds with SIAE primary; SIAE FP-Rh activity-based probe, fluorescence polarization; inhibition, % at 9.66 µM; actives 13% (n = 2,300); AID 1117263;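 active = mean inhibition of the replicates above the hit cutoff set in the primary screen, cut at about 17% in these data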;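 also: inhibitors lower polarization as more probe stays unbound to SIAE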
Large screens that a line does not name were inactive (follow-up assays come after a bar, where shown). Hits are enriched below; roughly 2.5% of the tested compounds scored in any of these assays.

Cc1cc(C)nc(SCCCNCc2c(F)cccc2Cl)n1	none
COC(=O)c1ccccc1S(=O)(=O)NC(=O)[C@H]1O[C@@H](n2ccc(=O)[nH]c2=O)[C@H](O)[C@@H]1O	SIAE primary 74 (no result: HTRA1 inh) | SIAE inh conf 73
CCN(CC)CCNC(CC(=O)Nc1ccc(Cl)cc1Cl)C(=O)O (centres undefined)	none
CSc1nnc(NC(=O)c2cc(=O)c3cc(C)cc(C)c3o2)s1	none
COc1ccc(C(=O)NC(=S)Nc2cccc3cc(O)ccc23)cc1OC	SIAE primary 28.2 | SIAE inh conf inactive
CC[C@]12c3[nH]c4cc(-c5ccco5)ccc4c3CCN1C(=O)[C@@H](CC(=O)NCC13CC4CC(CC(C4)C1)C3)C[C@@H]2C(=O)N1CCN(C(=O)c2ccco2)CC1	SIAE primary 18 | SIAE inh conf inactive
Cc1c(C(=O)O)oc2c1/C(=N\O)CC(C)(C)C2	none
Cc1ccc(-n2nc3c([n+]2[O-])CCc2nonc2-3)cc1	none
CCC(C)(C)C1CCC2(CC1)NC(=O)N(CC(=O)NC(C)CCc1ccccc1)C2=O (centres undefined)	none
O=C(CCC(=O)OCC(F)(F)C(F)F)Nc1ccc(Cl)cc1	SIAE primary 18 | SIAE inh conf inactive
O=C(NCCO)C(=O)NCC1CCCN1S(=O)(=O)c1cccs1 (centres undefined)	none
O=C(Nc1ccc([N+](=O)[O-])cc1)Nc1ccc(N2CCOCC2)c2nonc12	SIAE primary 19 | SIAE inh conf inactive
COc1ccccc1NC(=O)c1ccc2nsnc2c1	none
COC(=O)COc1ccc(-c2nn(C)c(=O)c3ccccc23)cc1	SIAE primary 20 | SIAE inh conf inactive
NC(=O)c1ncn([C@@H]2O[C@H](C(=O)Nc3ccc(C(=O)N4CCCCC4)cc3)[C@@H](O)[C@H]2O)n1	SIAE primary 18 (no result: HTRA1 inh) | SIAE inh conf 18
COc1ccccc1NC(=O)C1=C(C)Nc2nc(-c3cccs3)nn2C1c1cccnc1 (centres undefined)	SIAE primary 18 | SIAE inh conf inactive
Cc1cccc(NCc2cc(Cl)ccc2O)n1	none
Cc1ccc(Nc2cc(C)nc(-c3ccccc3O)n2)cc1	none
O=C(NNC(=O)c1ccc(-n2cncn2)c([N+](=O)[O-])c1)c1cccc(Cl)c1	none
O=C(NCc1ccco1)c1cccc(Nc2nc3ccc(Br)cc3[nH]2)c1	SIAE primary 41 | SIAE inh conf inactive
Cc1cccc2sc(NC(=O)CN(C)S(=O)(=O)c3cccs3)nc12	none
CC(C)C[C@H]1COc2cc(Br)ccc2S(=O)(=O)N1Cc1cn(Cc2ccc(Cl)cc2)nn1	none (no result: TCR CD3 inh, HTRA1 inh)
CN(C)/C=N/c1cc(=O)[nH]c(=O)n1Cc1ccccc1	none
Cc1ccc(Cn2c(=O)c3c(nc4n3CCN4Cc3ccco3)n(C)c2=O)cc1	none
COc1cc(S(=O)(=O)NCCCN2CCOCC2)ccc1-n1cnnn1	SIAE primary 17.3 | SIAE inh conf inactive
CCOc1cc(/C=N/NC(=O)c2cccc([N+](=O)[O-])c2)ccc1OS(=O)(=O)c1ccccc1	SIAE primary 21.9 | SIAE inh conf inactive
Cc1ccc(Cl)cc1NC(=O)Cn1c(C)csc1=O	SIAE primary 23 | SIAE inh conf inactive
CCOC(=O)C1=C(C)N=c2s/c(=C/c3cccc([N+](=O)[O-])c3O)c(=O)n2C1c1ccccc1 (centres undefined)	none
CC(C)(C)S(=O)N1Cc2cc(=O)n(Cc3ccccc3)cc2[C@H]1CCO (some centres undefined)	none
CCCC(=O)Nc1ccccc1NC(=O)CN(C)S(=O)(=O)c1ccc(C)cc1	none
COc1ccc(/C=C/C(=O)NC(=S)NNC(=O)c2cccnc2)cc1	SIAE primary 21 | SIAE inh conf inactive
O=C(c1ccccc1NS(=O)(=O)c1ccc(F)cc1)N1CCCCC1	none
COc1ccc(S(=O)(=O)N2CCCCCC2)cc1C(=O)N1CCN(c2ccccc2O)CC1	SIAE primary 20 | SIAE inh conf inactive
O=C(Nc1cccc(C(F)(F)F)c1)N1CCN(C(=O)Nc2cccc(C(F)(F)F)c2)CC1	none
CCCCC(=O)NCc1ccc(Cl)cc1	none
CC1CCCCC1NC(=O)CN1CCC(NC(=O)c2cccc(F)c2)CC1 (centres undefined)	none
O=C1CC(c2ccco2)CC(O)=C1C=Nc1ccccc1-c1ccccc1 (centres undefined)	SIAE primary 27 | SIAE inh conf inactive
OCC1(Cc2cccc(C(F)(F)F)c2)CCN(Cc2cc(F)cc(F)c2)CC1	none
CN(C)S(=O)(=O)c1ccc(SCC(=O)N2CC(=O)Nc3ccccc32)nc1	SIAE primary 17 | SIAE inh conf inactive
COc1ccc(S[C@]2(C(=O)N3CCN(C(C)=O)CC3)CC(=O)N(C(=O)c3ccccc3)[C@@H]2c2ccc(OC)cc2)cc1	SIAE primary 18 (no result: TCR CD3 inh, HTRA1 inh) | SIAE inh conf inactive
Cc1ccc(OCc2nc(C#N)c(NCc3ccc4c(c3)OCO4)o2)cc1	none
CC(=O)N1CCN(Cc2cc(=O)n3cc(Cl)c(C)c(Cl)c3n2)CC1	none
O=C(O)CCc1n[nH]c(=S)[nH]c1=O	SIAE primary 17 | SIAE inh conf inactive
CC(CNC(=O)CCC(=O)N1CCOc2ccc(Cl)cc21)c1ccccc1 (centres undefined)	none
N#Cc1c(/N=C/c2cccnc2)sc2c1CCCC2	SIAE primary 21.7 (no result: HTRA1 inh) | SIAE inh conf inactive
Cc1cccc(C(=O)NCC(=O)NC(C)CCc2ccccc2)c1 (centres undefined)	SIAE primary 20 | SIAE inh conf inactive
Cc1ccc(-c2nnc(SCC(=O)Nc3ccc(-c4nc5ccc(C)cc5s4)cc3)n2Cc2ccco2)cc1	none (no result: TCR CD3 inh, HTRA1 inh)
N#Cc1c(/N=C/c2cccs2)sc2c1CCCCC2	none
C/C(=N\Nc1cc(-c2ccccc2)nc(-c2ccccc2)n1)c1ccc(O)c(C)c1	SIAE primary 19 | SIAE inh conf inactive
Cc1ccc(-c2cc(-c3ccco3)c3c(N)c(C(=O)NN)oc3n2)cc1	SIAE primary 28 | SIAE inh conf 45
CCC(C)(C(=O)NC1CCCC1)N(Cc1cccs1)C(=O)c1ccc2c(c1)OCO2 (centres undefined)	none
COc1ccc(CNC(=O)CCNC(=O)N2CC(=O)Nc3ccccc32)cc1	SIAE primary active | SIAE inh conf inactive
Cc1cc(C)nc(SCC(=O)NN=Cc2ccc(C)o2)n1	SIAE primary 18 | SIAE inh conf inactive
CC(C)N=C(N)N=C(N)Nc1ccc(Cl)cc1	none
COC(=O)C1=C(C(=O)OC)C2(OC1c1ccccc1C)C(=O)c1ccccc1C2=O (centres undefined)	SIAE primary 19 | SIAE inh conf inactive
CS(=O)(=O)NCCCCCCNS(C)(=O)=O	SIAE primary 17 | SIAE inh conf inactive
